# CYP2C9 activ: human CYP2C9 activators, primary screen, biochemical, luminescence; Cytochrome P450 2C9 (Homo sapiens), P11712; recombinant CYP2C9, luciferin-H conversion; active compounds read high; factor 1 = untreated enzyme, 0 = blocked; activation factor at 5 µM; 96,000 compounds, 1.4% hits;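 active = activation factor of 2 or more for CYP2C9 at a 5 µM dose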
# Target sequence (P11712 whole entry, looked up): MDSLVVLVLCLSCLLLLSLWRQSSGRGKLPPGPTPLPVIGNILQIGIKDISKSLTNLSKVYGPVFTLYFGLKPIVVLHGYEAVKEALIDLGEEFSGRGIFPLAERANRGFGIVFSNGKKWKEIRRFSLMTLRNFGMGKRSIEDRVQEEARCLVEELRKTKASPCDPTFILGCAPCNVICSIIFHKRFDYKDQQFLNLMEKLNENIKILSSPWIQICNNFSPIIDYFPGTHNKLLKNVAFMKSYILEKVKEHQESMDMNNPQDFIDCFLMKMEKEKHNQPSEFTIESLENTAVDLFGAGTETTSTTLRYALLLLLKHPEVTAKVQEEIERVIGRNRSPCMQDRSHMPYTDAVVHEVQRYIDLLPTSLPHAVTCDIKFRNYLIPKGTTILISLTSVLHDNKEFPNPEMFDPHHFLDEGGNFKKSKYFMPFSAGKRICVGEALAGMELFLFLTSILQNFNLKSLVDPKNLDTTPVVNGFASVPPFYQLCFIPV
# tolC growth inh: growth inhibitors of E. coli tolC mutant, primary screen, strain BW25113 ΔtolC::kan, 384-well; OD615; growth inhibition, % at 10 µM (by protocol); 65,000 compounds, 2.2% hits;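 active = growth inhibition at or above a cutoff equal to the mean over every tested compound plus 3 SD, cut at about 60% in these data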;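 note: growth measured after 20 h incubation at 37 °C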
#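 signal = optical density read at 615 nm | test system = E. coli ΔtolC::kan strain BW25113 | timing = 20 h compound exposure of bacteria at 37 °C | buffer or medium = LB medium plus 50 µg/mL kanamycin | compound dosing = 10 µM final, single dose | evaluation = % inhibition of E. coli growth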
# CYP2C19 act: human CYP2C19 activators, primary screen, biochemical, luminescence; activation factor at 5 µM; recombinant CYP2C19, luciferin-H EGE luminescence; active compounds read high; 0 = fully inhibited enzyme, 1 = untreated enzyme; Cytochrome P450 2C19 (Homo sapiens), P33261; 96,000 tested, under 10 active;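 active = activation factor of at least 2 at 5 µM in the primary screen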
# Ecoli WT expand: growth inhibitors of wild-type E. coli, primary screen, strain BW25113, expanded library, OD600. OD600 absorbance. growth inhibition, % at 100 µM. 98,000 compounds, 0.15% hits. AID 710, 2007;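 active = growth inhibition above about 50% at one test dose, limit read from the data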;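 note: growth measured after 20 h incubation at 37 °C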
# CYP2C9 inhib: blockers of cytochrome P450 2C9 activity – biochemical, luminescence, ADME assay, primary screen | inhibition, % at 5 µM | P11712 | AID 777, 2007 | CYP2C9 Supersomes, luciferin-H conversion | 96,000 compounds, 20% hits;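 active = blocking of liver enzyme CYP2C9 beyond about 50% at 5 µM, limit read from the data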
# CYP2C19 inh: blockers of cytochrome P450 2C19 activity – biochemical, luminescence, ADME assay, primary screen. P33261. CYP2C19 Supersomes, luciferin-H EGE luminescence, 30 min. inhibition, % at 5 µM. 96,000 compounds, 21% hits. AID 778, 2007;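 active = CYP2C19 inhibition above a set limit at 5 µM in the primary screen, cut at about 50% in these data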
# A number is an active result; – = inactive; · = no result shown. Hits are enriched below; roughly 29% of the tested compounds scored in any of these assays.
SMILES,CYP2C9 activ,tolC growth inh,CYP2C19 act,Ecoli WT expand,CYP2C9 inhib,CYP2C19 inh
Clc1ccccc1/C=N/c1cc(-c2ccccc2)nn1-c1ccccc1,–,·,–,–,–,–
Cc1c(NC(=O)CSc2nccn2C)c(=O)n(-c2ccccc2)n1C,–,·,–,–,–,–
Cc1ccc(CNC(=O)C2(NC(=O)Nc3ccc(C)cc3)CCCCC2)cc1,–,·,–,–,54,–
Cc1ccccc1S(=O)(=O)Cc1ccc(C(=O)N2CCN(c3cccc(C)c3C)CC2)o1,–,69.0,–,–,73.3,–
O=C(CSc1nc2sc3c(c2c(=O)n1-c1ccccc1)CCCC3)NCc1ccco1,–,–,–,–,–,–
O=C(c1ccc(S(=O)(=O)N2CCOCC2)cc1)N(Cc1ccco1)Cc1cccs1,–,–,–,–,–,–
O=C(OCCN(CCOC(=O)c1ccncc1)S(=O)(=O)c1cccs1)c1ccncc1,–,–,–,–,100,99
O=C(NC1CCCC1)C(c1ccc(O)cc1)N(CC1CCCO1)C(=O)C1COc2ccccc2O1 (stereo unspecified),–,–,–,–,70,56
COc1ccc(Cn2nnnc2C(c2cccs2)N2CCN(c3ccc([N+](=O)[O-])cc3)CC2)cc1 (stereo unspecified),–,·,–,–,73,63
Cn1ncc(N=Cc2ccc([N+](=O)[O-])cc2)c1C(=O)N1CCOCC1,–,·,–,–,–,–
O=C(Nc1ccc(C(=O)N2CCCC2)cc1)c1ccc2c(c1)OCO2,–,·,–,–,–,–
CCN(CC)CCNC(=O)C1CCC(=O)N1CCc1ccccc1 (stereo unspecified),–,–,–,–,–,–
Oc1c(C(c2ccccc2)N2CCN(Cc3ccccc3)CC2)sc2ncnn12 (stereo unspecified),–,–,–,–,67,78
Cc1cc(C)cc(OCC(=O)NCCN2CCOCC2)c1,–,–,–,–,–,–
Cc1noc(C)c1CS(=O)(=O)c1ccc(Br)cc1,–,·,–,–,–,98.5
COCCNS(=O)(=O)c1ccc(SC)cc1,–,–,–,–,–,–
CCCn1c(SCC(=O)Nc2ccc3c(c2)OCCO3)nnc1-c1ccco1,–,–,–,–,92,73
CCOC(=O)N1CCN(C(=O)C2CCC(C(=O)N3CCN(C(=O)OCC)CC3)CC2)CC1 (stereo unspecified),·,–,·,·,·,·
CCC1(C)Cc2ccccc2-c2nc3n(c(=O)c21)CC(C(=O)O)S3 (stereo unspecified),–,–,–,–,69,–
N#Cc1nc(-c2ccco2)oc1NCCc1ccccc1,–,–,–,–,75,96
COC(=O)c1sccc1NC(=S)N1CCCC(C)C1 (stereo unspecified),–,·,–,–,–,–
CC1CC(C)CN(C(=O)c2ccncc2)C1 (stereo unspecified),–,·,–,–,–,–
CCN1CCN(c2ncc(C(=O)N3CCCc4ccccc43)c3ccccc23)CC1,–,–,–,–,–,80.7
CCC1Oc2ccccc2N(CC(=O)Nc2ccc3c(c2)OCCO3)C1=O (stereo unspecified),·,–,·,–,·,·
CN1CCN(S(=O)(=O)c2ccc(NC(=O)c3ccc(Br)s3)cc2)CC1,–,–,–,–,59.4,51.8
SMILES,CYP2C9 activ,tolC growth inh,CYP2C19 act,Ecoli WT expand,CYP2C9 inhib,CYP2C19 inh
CCCCS(=O)(=O)NC1=NCN(CCO)CN1,–,–,–,–,–,–
COc1ccc(Nc2oc(-c3cccs3)nc2C#N)cc1,–,–,–,–,–,–
Cc1cccc(N2CCN(C(=O)COc3cc(=O)n(C)c4ccccc34)CC2C)c1 (stereo unspecified),·,–,·,·,·,·
COc1ccc(CN(C)C(c2ccccc2)c2nnnn2-c2ccccc2C)c(OC)c1C (stereo unspecified),–,·,–,–,79,94
CCC1=C(OC(=O)c2ccccc2)C(C)(C)C(c2ccccc2)OC1=O (stereo unspecified),–,·,–,–,–,–
O=C(CN(C1CCCCC1)S(=O)(=O)c1ccccc1)N1CCCC1,–,–,–,–,51,–
COc1cccc(N2CCN(C(=O)c3ccc(=O)oc3)CC2C)c1 (stereo unspecified),–,–,–,–,–,–
C=CCn1c(-c2ccc(N)cc2)nc2ccccc21,–,–,–,–,–,–
CC(=O)NC(C)c1ccc(Cl)c(Cl)c1 (stereo unspecified),–,–,–,–,–,75
COc1ccc(OC)c(NC2c3ncccc3C(=O)N2Cc2ccco2)c1 (stereo unspecified),–,–,–,–,–,–
Cc1cc(/C=N/NC(N)=O)c(C)c(CO)c1,–,·,–,–,–,–
CN1/C(=C\C(=O)c2ccco2)C(C)(C)c2ccccc21,–,–,–,–,56,–
